Assay [1] in a line: inhibitors of TNFa-induced NFkB p65 translocation, primary screen, imaging, HUVEC, MLSMR starter and 10KST1 sets (AID 438;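 active = inhibition above 20% together with a positive visual image hit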;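 note: compound added about 3h40 before a 20 min TNFalpha stimulation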;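 for inhibition: signal is the nuclear over cytoplasmic p65 intensity ratio per well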). Conditions: HUVEC TNFa-induced p65 nuclear translocation; cell count: measured here: nuclei count (cytotoxicity indicator), at 2.08 µM; inhibition: at 2 µM, stronger effect = higher value, 0% TNFa-plus-vehicle, 100% no-TNFa wells.
Assay [2] is described as follows: inhibitors of mutant huntingtin aggregation, primary screen, imaging, exon1htt(103Q)mCFP cells, high-content imaging (AID 483;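 active = visual image review flags a hit and inhibition of aggregation exceeds 20%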;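 note: compound exposure lasted 3 days before fixation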;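 for nuclei count: percent of the per-plate median nuclei count of sample wells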). Conditions: exon1htt(103Q)mCFP cell line, aggregate imaging, at 2 µM; inhibition of aggregation: stronger effect = higher value; nuclei count: measured here: cell count, toxicity.
The nature of assay [3]: inhibitors of E-selectin induction by TNFa, primary screen, imaging, HUVEC, immunofluorescence, MLSMR starter and 10KST1 sets (AID 487;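 active = visually confirmed hit in the image check and inhibition above 20%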;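 for inhibition: signal is fraction of cell area covered by stained E-selectin grains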;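 for nuclei count: 100% = median nuclei count of all wells on the same plate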). Conditions: HUVEC TNFalpha-induced E-selectin immunofluorescence imaging, at 2 µM; inhibition: stronger effect = higher value; nuclei count: measured here: cell number, toxicity.
Assay [4] deals with Voltage-gated potassium channel subunit beta-2 (Rattus norvegicus) (UniProt P62483). Put plainly: KvBeta enzyme negative modulators, primary screen, biochemical, NADPH fluorescence (AID 622;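 active = fluorescence slope higher than the sample average by over 3 SD, cut at about -0.22 in these data, passing the limit was not always enough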;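 note: slope of raw intensity against log time taken from 70 to 1610 s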). The following applies: recombinant KvBeta, 4-cyanobenzaldehyde reduction, at 10 µM, stronger effect = higher value.
Chain of Voltage-gated potassium channel subunit beta-2 (Rattus norvegicus) (P62483 whole entry, looked up): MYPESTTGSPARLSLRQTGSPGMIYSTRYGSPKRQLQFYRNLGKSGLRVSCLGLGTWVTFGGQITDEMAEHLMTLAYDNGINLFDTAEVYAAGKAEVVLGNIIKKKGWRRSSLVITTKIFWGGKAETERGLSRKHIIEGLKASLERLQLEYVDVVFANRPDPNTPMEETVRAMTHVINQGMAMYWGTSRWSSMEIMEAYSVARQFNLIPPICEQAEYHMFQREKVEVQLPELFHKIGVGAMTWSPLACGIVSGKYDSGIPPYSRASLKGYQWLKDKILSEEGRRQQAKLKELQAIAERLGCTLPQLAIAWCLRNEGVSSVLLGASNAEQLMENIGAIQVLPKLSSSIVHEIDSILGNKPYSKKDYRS
Assay [5] has the same target. Put plainly: KvBeta positive modulators, primary screen, biochemical, NADPH fluorescence (AID 623;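 active = NADPH fluorescence slope more negative than the mean of all samples by about 3 SD, 99.7% confidence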;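 note: fluorescence intensity change per second fitted from 20 to 320 s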). The following applies: Recombinant KvBeta, NADPH fluorescence decrease slope, 10 min; at 10 µM; stronger effect = lower value.
Assay [6] concerns the target Muscarinic acetylcholine receptor M4 (Homo sapiens) (UniProt P08173). Put plainly: compounds altering M4/GIRK thallium flux, either direction, primary screen, M4 allosteric agonist project, cell-based, HEK293 M4/GIRK, BTC-AM (AID 625).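 Note: thallium influx through GIRK channels coupled to M4 in HEK293 cells with BTC-AM dye.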 Conditions: at 10 µM, actives lie on both sides. In outline:
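assay system = HEK293 cells with M4 receptor and GIRK channels | medium = pH 7.3 thallium assay buffer | doses = 10 µM final, single point | timing = cells overnight at 37 °C, BTC-AM loading 1 h, reads 2 min total | signal = BTC-AM fluorescence, 1 Hz kinetic reads | read-out = post-addition slope, 15–24 s, of baseline-normalized fluorescence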

The nature of assay [7]: inhibitors of Sendai virus-induced IRF3 signaling, primary screen, TLR/RLR signaling modifier project, cell-based, Sendai virus stimulus, luciferase, 10K MLSCN set (AID 602276;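 active = inhibition at or above 50% at 10 µM; inactive = inhibition below 50%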;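 note: firefly luciferase from ISG56 promoter only with Renilla not read in this screen; 0% = Sendai virus plus DMSO and 100% = medium plus DMSO without virus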). The following applies: HEK293 RL24 IRF3 luciferase reporter, at 10 µM, stronger effect = higher value. Background: In a reporter assay the amount or activity of a reporter protein is the signal.
Assay [8] is described as follows: inhibitors of poly I:C-induced TLR3 signaling, primary screen, cell-based, poly I:C stimulus, luciferase, 10K MLSCN set (AID 602277;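 active = inhibition of the reporter signal at or above 50%; inactive = inhibition below 50%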). The following applies: HEK293-TLR3 RL24 IRF3 luciferase reporter, at 10 µM, stronger effect = higher value.

Here are results for 14 compounds from PubChem BioAssay.

As usually defined, the inhibition is the drop in the measured response relative to a control, in per cent.

Active and inactive are the calls of the source.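 Rule for the calls, unless noted: active = fluorescence slope after compound addition differing from the mean of all tested samples at 99.7% confidence, mostly higher but some lower; inactive = the rest.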

Chain of Muscarinic acetylcholine receptor M4 (Homo sapiens) (P08173 whole entry, looked up): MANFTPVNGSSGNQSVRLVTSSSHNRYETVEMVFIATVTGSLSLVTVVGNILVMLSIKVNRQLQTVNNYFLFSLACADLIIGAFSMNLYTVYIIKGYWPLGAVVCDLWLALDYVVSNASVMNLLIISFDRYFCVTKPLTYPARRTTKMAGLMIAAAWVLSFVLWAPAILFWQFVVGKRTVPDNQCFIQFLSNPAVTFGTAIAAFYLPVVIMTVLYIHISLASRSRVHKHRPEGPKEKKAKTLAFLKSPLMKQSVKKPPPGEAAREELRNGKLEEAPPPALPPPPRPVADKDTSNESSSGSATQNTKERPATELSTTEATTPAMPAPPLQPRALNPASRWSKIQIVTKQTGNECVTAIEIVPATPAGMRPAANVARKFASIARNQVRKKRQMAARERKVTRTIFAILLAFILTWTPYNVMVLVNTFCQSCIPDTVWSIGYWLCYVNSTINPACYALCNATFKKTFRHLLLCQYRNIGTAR

With `O=C(CSC1=NC(=O)C(Cc2ccccc2)C(=O)N1)NC1CCCCC1` (centres undefined), in assay [1], the cell count amounted to 605. Moreover, the inhibition is -9.8% (inactive) in assay [1], -11.4% (inactive) in assay [3], -10.2% (inactive) in assay [7] and -11.1% (inactive) in assay [8]. In addition, in assay [2], the inhibition of aggregation was -13.9% (inactive). For the same compound, the nuclei count in assay [2] was found to be 104%; in assay [3], 108%. Besides, the fluorescence slope was -0.558 (inactive) in assay [4] and 0.0034 (inactive) in assay [6]. Besides, the NADPH fluorescence slope in assay [5] is -6.8e-05 (inactive).

Turning to `O=C(O)C1CC(=O)N(c2ccc(OCc3c(F)cccc3Cl)cc2)C1` (centres undefined), in assay [1], the cell count was found to be 571. Moreover, the inhibition was -18.3% (inactive) in assay [1], -18.6% (inactive) in assay [3], 4.5% (inactive) in assay [7] and 17.3% (inactive) in assay [8]. In addition, the inhibition of aggregation in assay [2] was -13% (inactive). In addition, the results for the nuclei count in assay [2] and in assay [3] were 100% and 116%, respectively. In addition, the fluorescence slope in assay [4] is -0.568 (inactive); in assay [6], 0.0057 (inactive). Besides, in assay [5], the NADPH fluorescence slope is -2.6e-05 (inactive).

As for `CC(=O)Nc1ccc(NC2=CC(=O)CC(C)(C)C2)cc1`, the cell count in assay [1] was determined as 424. In addition, the inhibition was 1% (inactive) in assay [1], -60% (inactive) in assay [3], 18.6% (inactive) in assay [7] and 17.5% (inactive) in assay [8]. Also, the inhibition of aggregation in assay [2] was 14% (inactive). Further, the values for the nuclei count in assay [2] and in assay [3] were 107% and 119%, respectively. In addition, the fluorescence slope in assay [4] was -0.541 (inactive); in assay [6], 0.00709 (inactive). The NADPH fluorescence slope in assay [5] is -5.8e-05 (inactive).

For the compound `O=C(CCCCCn1c(=O)[nH]c2ccsc2c1=O)N1CCCCC1`, the cell count in assay [1] amounted to 306. Also, the inhibition is -1.8% (inactive) in assay [1], -75% (inactive) in assay [3], 18.4% (inactive) in assay [7] and 6.28% (inactive) in assay [8]. For the same compound, the inhibition of aggregation in assay [2] is 25.2% (inactive). Besides, the figures for the nuclei count in assay [2] and in assay [3] were 91.7% and 85.7%, respectively. The fluorescence slope is -0.457 (inactive) in assay [4] and 0.0042 (inactive) in assay [6]. In addition, in assay [5], the NADPH fluorescence slope was -2.3e-05 (inactive).

As for `CCOC(=O)c1[nH]nc(-c2c(O)cc(C)cc2O)c1-c1csc(C)n1`, in assay [1], the cell count was found to be 495. In addition, the inhibition in assay [1] was -16.3% (inactive); in assay [3], 56.2% (inactive); in assay [7], -7.71% (inactive); in assay [8], -0.807% (inactive). Besides, the inhibition of aggregation in assay [2] is -2.1% (inactive). In addition, the nuclei count in assay [2] came out at 87.5%; in assay [3] it was 61.3%. The fluorescence slope is -0.453 (inactive) in assay [4] and 0.00535 (inactive) in assay [6]. Moreover, the NADPH fluorescence slope in assay [5] is -0.000313 (inactive).

For `CCn1c(=N)n(CC(=O)C23CC4CC(CC(C4)C2)C3)c2ccccc21`, the cell count in assay [1] was found to be 721. Further, the inhibition in assay [1] is -26.7% (inactive); in assay [3] it was -45.9% (inactive); in assay [7] it was 1.98% (inactive); in assay [8], 23.3% (inactive). Also, in assay [2], the inhibition of aggregation was -8.2% (inactive). Besides, the nuclei count is 93.6% in assay [2] and 117% in assay [3]. Further, the fluorescence slope in assay [4] is -0.271 (inactive); in assay [6] it was 0.00365 (inactive). The NADPH fluorescence slope in assay [5] is -1.5e-05 (inactive).

`CCN1CCN(c2c(Cl)cccc2NC(=O)c2ccc3c(c2)OCCO3)CC1`: in assay [1], the cell count came out at 505. For the same compound, the inhibition in assay [1] was 2.1% (inactive); in assay [3], -82.8% (inactive); in assay [7], 10.2% (inactive); in assay [8] it was 18.4% (inactive). In addition, the inhibition of aggregation in assay [2] was -4.5% (inactive). Moreover, the nuclei count in assay [2] was found to be 111%; in assay [3], 216%. The figures for the fluorescence slope in assay [4] and in assay [6] were -0.264 (inactive) and 0.0079 (inactive), respectively. In assay [5], the NADPH fluorescence slope is -8.8e-06 (inactive).

Consider `CCN1CCN(Cc2ccccc2NC(=O)Nc2ccc(C)cc2)CC1`, for which the cell count in assay [1] was 258. The inhibition in assay [1] is -3.1% (inactive); in assay [3], -23.4% (inactive); in assay [7], -27.3% (inactive); in assay [8], -69.1% (inactive). The inhibition of aggregation in assay [2] was 21.9% (inactive). For the same compound, the nuclei count in assay [2] worked out at 41.1%; in assay [3], 94%. Moreover, the fluorescence slope in assay [4] was -0.487 (inactive); in assay [6], 0.00496 (inactive). Besides, in assay [5], the NADPH fluorescence slope is -6.3e-07 (inactive).

As for `COC(=O)c1sc(NC(=O)COc2ccccc2OC)nc1C`, the cell count in assay [1] was 368. Further, the inhibition in assay [1] was -4.7% (inactive); in assay [3] it was -153% (inactive); in assay [7], 9.11% (inactive); in assay [8], 2.53% (inactive). Moreover, the inhibition of aggregation in assay [2] is -9.7% (inactive). Moreover, the figures for the nuclei count in assay [2] and in assay [3] were 96.7% and 122%, respectively. Also, the fluorescence slope in assay [4] was -0.229 (inactive); in assay [6], 0.00636 (inactive). In addition, in assay [5], the NADPH fluorescence slope is -2.1e-05 (inactive).

Take `CCOC(=O)CNC(=O)CSc1ncnc2c1cnn2-c1ccccc1`: the cell count in assay [1] was 564. The inhibition in assay [1] was -9.2% (inactive); in assay [3], -69.6% (inactive); in assay [7], 7.97% (inactive); in assay [8], 8.26% (inactive). Further, the inhibition of aggregation in assay [2] was -10.3% (inactive). In addition, the nuclei count in assay [2] was found to be 113%; in assay [3] it was 118%. Further, the fluorescence slope in assay [4] is -0.562 (inactive); in assay [6], 0.00493 (inactive). Besides, the NADPH fluorescence slope in assay [5] was 3.9e-05 (inactive).

With `O=C(Nc1ccc2c(c1)OCO2)c1ccc(Br)c(S(=O)(=O)N2CCCC2)c1`, the cell count in assay [1] came to 660. Besides, the inhibition in assay [1] was -5.2% (inactive); in assay [3], -99.5% (inactive); in assay [7], -20.9% (inactive); in assay [8] it was -15.4% (inactive). The inhibition of aggregation in assay [2] is -2% (inactive). Also, the nuclei count in assay [2] came out at 103%; in assay [3] it was 90.4%. In addition, the results for the fluorescence slope in assay [4] and in assay [6] were -0.505 (inactive) and 0.0042 (inactive), respectively. Moreover, the NADPH fluorescence slope in assay [5] was -6.5e-05 (inactive).

With `Cc1ccc(S(=O)(=O)N(C)c2ccc(OCC(=O)OCc3c(C)noc3C)cc2)cc1`, the cell count in assay [1] was 455. Also, the inhibition in assay [1] was -15.1% (inactive); in assay [3], -15.8% (inactive); in assay [7], 5.73% (inactive); in assay [8], 14.5% (inactive). Besides, the inhibition of aggregation in assay [2] is 8.4% (inactive). Besides, the nuclei count in assay [2] stood at 146%; in assay [3], 108%. Moreover, the fluorescence slope was -0.583 (inactive) in assay [4] and 0.00507 (inactive) in assay [6]. In assay [5], the NADPH fluorescence slope is -3.3e-05 (inactive).

Regarding `S=c1[nH]nc(COc2ccccc2)n1C1CCCCC1`, in assay [1], the cell count was found to be 552. Moreover, the inhibition was 8% (inactive) in assay [1], 48.2% (inactive) in assay [3], -4.8% (inactive) in assay [7] and 10.9% (inactive) in assay [8]. The inhibition of aggregation in assay [2] is 18.7% (inactive). Also, the nuclei count was determined as 91.7% in assay [2] and 105% in assay [3]. The fluorescence slope is -0.553 (inactive) in assay [4] and 0.0103 (inactive) in assay [6]. The NADPH fluorescence slope in assay [5] was -3e-06 (inactive).

For the compound `O=C(Nc1ccncc1)c1cncc(Br)c1`, the cell count in assay [1] amounted to 718. Also, the inhibition in assay [1] was -3% (inactive); in assay [3] it was -153% (inactive); in assay [7] it was 1.8% (inactive); in assay [8], 0.632% (inactive). In assay [2], the inhibition of aggregation was -6.3% (inactive). Moreover, the values for the nuclei count in assay [2] and in assay [3] were 98% and 114%, respectively. Besides, the fluorescence slope in assay [4] was -0.243 (inactive); in assay [6], 0.00626 (inactive). The NADPH fluorescence slope in assay [5] is -9.4e-06 (inactive).
